Test results from ChEMBL document CHEMBL3758131, “Towards new 5-HT7 antagonists among arylsulfonamide derivatives of (aryloxy)ethyl-alkyl amines: Multiobjective based design, synthesis, and antidepressant and anxiolytic properties” (Eur J Med Chem, 2016).

How the values were obtained:
[1] = target: 5-hydroxytryptamine receptor 7 (Homo sapiens, UniProt P34969); assay: Antagonist activity at human 5-HT7B receptor expressed in […] cells assessed as inhibition of 5-CT induced cAMP production at 10^-6 M after 30 mins by TR-FRET assay; format: functional, cell-based
[2] = target: 5-hydroxytryptamine receptor 6 (Homo sapiens, UniProt P50406); assay: Displacement of [3H]-LSD from human 5-HT6 receptor expressed in HEK293 cells after 1 hr; format: cell-based
Method in brief: (§1)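 Membranes from stably transfected HEK293 cells were homogenized in assay buffer and spun twice at 35,000 g with a 15-min 37 °C step between. Binding ran 1 h at 37 °C and was stopped by rapid filtration, then filter radioactivity was counted. 5-HT6 buffer: 50 mM Tris-HCl, 0.5 mM EDTA, 4 mM MgCl2, with methiothepine for nonspecific binding. D2L buffer: Tris-HCl, EDTA, MgCl2, 120 mM NaCl, KCl, CaCl2, ascorbate, with (+)butaclamol for nonspecific binding. Triplicate, 7–8 concentrations (10^-11–10^-4 M).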

Mus musculus [3] = assay: Antidepressant activity in C57BL/6J mouse assessed as immobility time at […], ip measured over 6 mins by tail suspension test (reference value: 160.7 +/- 12 to 170.6 +/- 9 sec); format: functional
Mus musculus [4] = assay: Antidepressant activity in ip dosed albino Swiss mouse assessed as decrease in immobility time at MED by forced swim test; format: functional
Mus musculus [5] = assay: Antidepressant activity in ip dosed C57BL/6J mouse assessed as reduction in immobility time of mouse by tail suspension test; format: functional; settings: read-out: MED
Mus musculus [6] = assay: Antidepressant activity in C57BL/6J mouse assessed as immobility time at 0.625 mg/kg, ip measured over 6 mins by tail suspension test (reference value: 160.7 +/- 12 to 170.6 +/- 9 sec); format: functional
Homo sapiens = species: Homo sapiens; assay: Selectivity index ratio of Ki for human 5-HT1A receptor to Ki for human 5-HT7B
Mus musculus [7] = assay: Antidepressant activity in C57BL/6J mouse assessed as immobility time at 5 mg/kg, ip measured over 6 mins by tail suspension test (reference value: 160.7 +/- 12 to 170.6 +/- 9 sec); format: functional
D(2) dopamine receptor = D(2) dopamine receptor (Homo sapiens, UniProt P14416); assay: Displacement of [3H]-Raclopride from human D2L receptor expressed in HEK293 cells after 1 hr; format: cell-based; method in brief: as §1
Chain of D(2) dopamine receptor (P14416 whole entry): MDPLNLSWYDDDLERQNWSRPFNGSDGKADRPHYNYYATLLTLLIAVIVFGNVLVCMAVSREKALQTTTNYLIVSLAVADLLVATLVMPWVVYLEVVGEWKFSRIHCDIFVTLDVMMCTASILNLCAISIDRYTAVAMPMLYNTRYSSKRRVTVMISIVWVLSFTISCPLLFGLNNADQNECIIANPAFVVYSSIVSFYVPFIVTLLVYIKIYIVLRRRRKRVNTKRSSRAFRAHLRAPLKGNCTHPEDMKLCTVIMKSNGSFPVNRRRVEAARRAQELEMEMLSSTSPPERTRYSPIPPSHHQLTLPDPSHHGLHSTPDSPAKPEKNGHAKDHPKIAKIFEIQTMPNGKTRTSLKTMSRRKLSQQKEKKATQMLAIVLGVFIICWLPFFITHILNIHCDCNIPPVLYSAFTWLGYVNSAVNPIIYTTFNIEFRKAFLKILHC

Chain of 5-hydroxytryptamine receptor 7 (P34969 whole entry): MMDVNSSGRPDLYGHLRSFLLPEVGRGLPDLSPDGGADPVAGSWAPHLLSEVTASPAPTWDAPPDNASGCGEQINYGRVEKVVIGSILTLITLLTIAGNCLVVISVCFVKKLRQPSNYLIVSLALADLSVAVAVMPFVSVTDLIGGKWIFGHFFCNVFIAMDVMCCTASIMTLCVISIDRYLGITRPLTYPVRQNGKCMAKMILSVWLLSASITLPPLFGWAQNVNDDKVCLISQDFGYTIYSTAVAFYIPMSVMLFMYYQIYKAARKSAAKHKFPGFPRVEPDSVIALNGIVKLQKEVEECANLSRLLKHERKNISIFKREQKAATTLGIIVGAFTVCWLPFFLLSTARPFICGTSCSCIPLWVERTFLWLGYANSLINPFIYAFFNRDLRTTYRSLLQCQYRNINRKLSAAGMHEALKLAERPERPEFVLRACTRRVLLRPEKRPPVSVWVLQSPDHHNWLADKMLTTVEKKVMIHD
Chain of 5-hydroxytryptamine receptor 6 (P50406 whole entry): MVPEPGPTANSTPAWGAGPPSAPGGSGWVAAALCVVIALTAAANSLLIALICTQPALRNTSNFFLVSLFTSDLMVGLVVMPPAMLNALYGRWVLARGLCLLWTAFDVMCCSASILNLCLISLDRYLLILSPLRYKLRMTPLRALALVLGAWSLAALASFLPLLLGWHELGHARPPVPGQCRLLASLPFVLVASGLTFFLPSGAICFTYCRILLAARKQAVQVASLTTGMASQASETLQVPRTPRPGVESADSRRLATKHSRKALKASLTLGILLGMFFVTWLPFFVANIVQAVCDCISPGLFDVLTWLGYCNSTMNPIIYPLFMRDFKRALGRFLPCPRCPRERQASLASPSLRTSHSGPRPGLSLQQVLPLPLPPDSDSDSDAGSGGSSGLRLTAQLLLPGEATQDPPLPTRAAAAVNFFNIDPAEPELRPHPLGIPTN

Structure (SMILES): O=S(=O)(NC1CCN(CCOc2ccccc2C2CCCC2)CC1)c1cccc(F)c1
- inhibition [1]: 90%
- Ki [2]: 281 nM
- Time (Mus musculus [3]): 103.5 s
- inhibition (INH) (Mus musculus [4]): 18%
- minimal effective dose (Mus musculus [5]): 2.5 mg/kg
- Time (Mus musculus [6]): 234.4 s
- Ratio Ki (Homo sapiens): 31
- Time (Mus musculus [7]): 142.8 s
- Ki (D(2) dopamine receptor): 322 nM
